Active and inactive are the calls of the source. The calls are words filed in the database; no cut-off is given here.
Legend:
[1] = Antiproliferative activity against human MIAPaCa2 cells after 48 hrs by SRB assay; type: functional; details: MIA PaCa-2, 48 h
Procedure, shortened: (§1)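 SRB assay in ATCC-sourced cells grown in DMEM with 10% FBS and penicillin/streptomycin at 37 °C, 5% CO2. Cells were plated at densities set by doubling time and incubated 24 h before dosing. Compounds (DMSO 10 mM stock diluted in medium) were tested at 0.01, 0.1, 1, 10 and 100 µM with 48 h continuous exposure. Cells were fixed in cold 10% TCA and stained with 0.057% SRB; OD was read at 510 nm. GI50 was derived from time-zero, control and test absorbances and reported as the mean of three independent experiments.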

[2] = Antiproliferative activity against human MCF7 cells after 48 hrs by SRB assay; type: functional; details: MCF7, 48 h; procedure, shortened: as §1
[3] = Antiproliferative activity against human HeLa cells after 48 hrs by SRB assay; type: functional; procedure, shortened: as §1
[4] = Downregulation of CDK1 in human MCF7 cells at 50 to 100 nM after 48 hrs by Western blot analysis; type: functional, cell-based
Procedure, shortened: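 MCF-7 cells were treated 48 h at 50 or 100 nM and lysed in RIPA buffer. Lysate (50 µg per lane) was resolved on 10% SDS-PAGE and transferred to PVDF. Membranes were BSA-blocked, probed with primary antibody for 24 h and detected by chemiluminescence, with β-actin as loading control.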

[5] = Cell cycle arrest in human MCF7 cells assessed as accumulation at G2/M phase after 48 hrs by propidium iodide-staining based FACS analysis; type: functional
Procedure, shortened: (§2)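 MCF-7 cells were incubated 48 h with compound at 50 or 100 nM; nocodazole 100 nM was the reference. Untreated and treated cells were harvested, washed in PBS, fixed in ice-cold 70% ethanol, stained with propidium iodide and analysed by flow cytometry for cell-cycle phase distribution.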

[6] = Cell cycle arrest in human MCF7 cells assessed as reduction in DNA content at G0/G1 phase at 50 to 100 nM after 48 hrs by propidium iodide-staining based FACS analysis; type: functional; procedure, shortened: as §2
MCF7 [7] = test: Induction of apoptosis in human MCF7 cells assessed as chromatin condensation at 50 to 100 nM after 48 hrs by Hoechst 33242-staining based fluorescence microscopic analysis; type: functional, cell-based
Procedure, shortened: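 MCF-7 cells were seeded at 1×10^5 cells/mL, exposed to compound at 50 or 100 nM, with DMSO vehicle as control. They were fixed in 4% paraformaldehyde for 10 min at 4 °C and stained with Hoechst 33242 (2 µg/mL) for 10 min at room temperature. Nuclear morphology was imaged by fluorescence microscopy in random fields.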

MCF7 [8] = test: Induction of apoptosis in human MCF7 cells assessed as reduction in mitochondrial membrane potential at 50 to 100 nM after 48 hrs by rhodamine 123-staining based fluorescence microscopic analysis; type: functional, cell-based
Procedure, shortened: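 MCF-7 cells were plated at 1×10^5 cells/mL and allowed to adhere overnight, then treated at 50 or 100 nM. After PBS washes they were loaded with rhodamine 123 (5 µg/ml) for 30 min in the dark at 37 °C. Loss of green fluorescence was assessed by fluorescence microscopy.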

MCF7 [9] = test: Induction of apoptosis in human MCF7 cells assessed as intracellular ROS generation at 100 nM after 48 hrs by carboxy-DCFDA staining based fluorescence microscopic analysis; type: functional, cell-based
Procedure, shortened: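 MCF-7 cells were plated at 1×10^5 cells/mL, adhered overnight and treated at 50 or 100 nM. Methods and legend state 24 h treatment; the results text states 48 h. Cells were PBS-washed, fixed in 4% paraformaldehyde and exposed to carboxy-DCFDA for 30 min in the dark at room temperature. DCF fluorescence was assessed by fluorescence microscopy.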

MCF7 [10] = test: Induction of apoptosis in human MCF7 cells assessed as viable cells at 50 nM after 48 hrs by Annexin V FITC/propidium iodide-based FACS analysis (reference value: 93.1 %); type: functional; details: MCF7, 48 h, read-out: Activity
MCF7 [11] = test: Induction of apoptosis in human MCF7 cells assessed as early apoptotic cells at 50 nM after 48 hrs by Annexin V FITC/propidium iodide-based FACS analysis (reference value: 2.4 %); type: functional
MCF7 [12] = test: Induction of apoptosis in human MCF7 cells assessed as late apoptotic cells at 50 nM after 48 hrs by Annexin V FITC/propidium iodide-based FACS analysis (reference value: 4.2 %); type: functional
MCF7 [13] = test: Induction of apoptosis in human MCF7 cells assessed as necrotic cells at 50 nM after 48 hrs by Annexin V FITC/propidium iodide-based FACS analysis (reference value: 0.4 %); type: functional
MCF7 [14] = test: Induction of apoptosis in human MCF7 cells assessed as viable cells at 100 nM after 48 hrs by Annexin V FITC/propidium iodide-based FACS analysis (reference value: 93.1 %); type: functional; details: MCF7, 48 h, read-out: Activity
MCF7 [15] = test: Induction of apoptosis in human MCF7 cells assessed as early apoptotic cells at 100 nM after 48 hrs by Annexin V FITC/propidium iodide-based FACS analysis (reference value: 2.4 %); type: functional
MCF7 [16] = test: Induction of apoptosis in human MCF7 cells assessed as late apoptotic cells at 100 nM after 48 hrs by Annexin V FITC/propidium iodide-based FACS analysis (reference value: 4.2 %); type: functional
MCF7 [17] = test: Induction of apoptosis in human MCF7 cells assessed as necrotic cells at 100 nM after 48 hrs by Annexin V FITC/propidium iodide-based FACS analysis (reference value: 0.4 %); type: functional
MCF7 [18] = test: Induction of apoptosis in human MCF7 cells after 48 hrs by Annexin V FITC/propidium iodide-based FACS analysis; type: functional, cell-based

| SMILES | GI50 [1] [µM] | GI50 [2] [µM] | GI50 [3] [µM] | also measured |
| --- | --- | --- | --- | --- |
| COc1ccc(Cn2cc(CNC(=O)c3cn(-c4ccccc4)nc3-c3ccc(F)cc3)nn2)cc1OC | > 100 | > 100 | 0.2 | – |
| COc1cc(Cn2cc(CNC(=O)c3cn(-c4ccccc4)nc3-c3ccc(F)cc3)nn2)cc(OC)c1OC | 5.2 | 4.3 | 2.1 | – |
| COc1ccc(-c2nn(-c3ccccc3)cc2C(=O)NCc2cn(Cc3ccc(C(F)(F)F)cc3)nn2)cc1 | > 100 | > 100 | 6.2 | – |
| O=C(NCc1cn(Cc2ccc(F)cc2)nn1)c1cn(-c2ccccc2)nc1-c1ccc(Cl)cc1 | 1.99 | 0.57 | 2.8 | – |
| COc1ccc(Cn2cc(CNC(=O)c3cn(-c4ccccc4)nc3-c3ccccc3)nn2)cc1 | 10.2 | > 100 | 6.9 | – |
| O=C(NCc1cn(Cc2ccc(Cl)cc2)nn1)c1cn(-c2ccccc2)nc1-c1ccc(F)cc1 | 0.28 | 0.13 | 0.21 | Activity [4]: Active; Activity [5]: Dose-dependent effect; Activity [6]: Active; Activity (MCF7 [7]): Active; Activity (MCF7 [8]): Active; Activity (MCF7 [9]): Active; viability at 0.05 µM (MCF7 [10]): 83.8%; Activity (MCF7 [11]): 5.2%; Activity (MCF7 [12]): 10.3%; Activity (MCF7 [13]): 0.7%; viability at 0.1 µM (MCF7 [14]): 69.3%; Activity (MCF7 [15]): 8.2%; Activity (MCF7 [16]): 20.5%; Activity (MCF7 [17]): 2%; Activity (MCF7 [18]): Dose-dependent effect |
| COc1cc(Cn2cc(CNC(=O)c3cn(-c4ccccc4)nc3-c3ccc(Cl)cc3)nn2)cc(OC)c1OC | 3.5 | 2.5 | 0.1 | – |
| COc1ccc(Cn2cc(CNC(=O)c3cn(-c4ccccc4)nc3-c3ccc(OC)cc3)nn2)cc1 | 2.5 | 22.9 | 0.45 | – |
| COc1ccc(-c2nn(-c3ccccc3)cc2C(=O)NCc2cn(Cc3ccc(OC)c(OC)c3)nn2)cc1 | 16.3 | > 100 | 0.8 | – |
| COc1ccc(Cn2cc(CNC(=O)c3cn(-c4ccccc4)nc3-c3ccc(Cl)cc3)nn2)cc1 | 0.29 | 8 | 1.4 | – |
| O=C(NCc1cn(Cc2ccc(C(F)(F)F)cc2)nn1)c1cn(-c2ccccc2)nc1-c1ccc(Cl)cc1 | 1.1 | 4.9 | 1.9 | – |
| COc1ccc(-c2nn(-c3ccccc3)cc2C(=O)NCc2cn(Cc3ccc(Cl)cc3)nn2)cc1 | 26.3 | 2.9 | 6.4 | – |
| O=C(NCc1cn(Cc2ccc(Cl)cc2)nn1)c1cn(-c2ccccc2)nc1-c1ccccc1 | 8.7 | > 100 | 0.6 | – |
| COc1cc(Cn2cc(CNC(=O)c3cn(-c4ccccc4)nc3-c3ccc(F)cc3)nn2)cc(OC)c1 | 0.19 | 2.5 | 0.36 | – |
| O=C(NCc1cn(Cc2ccc(C(F)(F)F)cc2)nn1)c1cn(-c2ccccc2)nc1-c1ccc(F)cc1 | 0.76 | 0.81 | 0.25 | – |
| COc1ccc(-c2nn(-c3ccccc3)cc2C(=O)NCc2cn(Cc3cc(OC)c(OC)c(OC)c3)nn2)cc1 | 31.6 | 7.6 | 1.7 | – |
| COc1ccc(Cn2cc(CNC(=O)c3cn(-c4ccccc4)nc3-c3ccc(F)cc3)nn2)cc1 | 3.7 | 0.65 | 0.87 | – |
| COc1cc(Cn2cc(CNC(=O)c3cn(-c4ccccc4)nc3-c3ccccc3)nn2)cc(OC)c1 | 0.19 | 2.4 | 12.2 | – |
| COc1cc(Cn2cc(CNC(=O)c3cn(-c4ccccc4)nc3-c3ccccc3)nn2)cc(OC)c1OC | 1 | > 100 | > 100 | – |
| O=C(NCc1cn(Cc2ccc(Cl)cc2)nn1)c1cn(-c2ccccc2)nc1-c1ccc(Cl)cc1 | 0.41 | 28.8 | 0.47 | – |
| COc1ccc(Cn2cc(CNC(=O)c3cn(-c4ccccc4)nc3-c3ccccc3)nn2)cc1OC | 8.2 | 12.6 | 10.8 | – |
| O=C(NCc1cn(Cc2ccc(C(F)(F)F)cc2)nn1)c1cn(-c2ccccc2)nc1-c1ccccc1 | 17.7 | 0.84 | 1.6 | – |
| O=C(NCc1cn(Cc2ccc(F)cc2)nn1)c1cn(-c2ccccc2)nc1-c1ccccc1 | 9.6 | 7 | 1.6 | – |
| COc1ccc(Cn2cc(CNC(=O)c3cn(-c4ccccc4)nc3-c3ccc(Cl)cc3)nn2)cc1OC | 9.4 | > 100 | 0.2 | – |
| COC(=O)Nc1nc2cc(C(=O)c3cccs3)ccc2[nH]1 [NOCODAZOLE] | 0.95 | 0.94 | 0.81 | viability at 0.1 µM (MCF7 [14]): 70.5%; Activity (MCF7 [15]): 7.6%; Activity (MCF7 [16]): 20.3%; Activity (MCF7 [17]): 1.6%; Activity (MCF7 [18]): Dose-dependent effect |
| O=C(NCc1cn(Cc2ccc(F)cc2)nn1)c1cn(-c2ccccc2)nc1-c1ccc(F)cc1 | 14.3 | 55.3 | 1.2 | – |
| COc1ccc(-c2nn(-c3ccccc3)cc2C(=O)NCc2cn(Cc3ccc(F)cc3)nn2)cc1 | 24.1 | 0.46 | 0.5 | – |
| COc1cc(Cn2cc(CNC(=O)c3cn(-c4ccccc4)nc3-c3ccc(Cl)cc3)nn2)cc(OC)c1 | 0.34 | 0.15 | 0.73 | Activity [4]: Active; Activity [5]: Dose-dependent effect; Activity [6]: Active; Activity (MCF7 [7]): Active; Activity (MCF7 [8]): Active; Activity (MCF7 [9]): Active; viability at 0.05 µM (MCF7 [10]): 83.2%; Activity (MCF7 [11]): 5.6%; Activity (MCF7 [12]): 10.2%; Activity (MCF7 [13]): 0.9%; viability at 0.1 µM (MCF7 [14]): 61.4%; Activity (MCF7 [15]): 7.8%; Activity (MCF7 [16]): 28.6%; Activity (MCF7 [17]): 2.2%; Activity (MCF7 [18]): Dose-dependent effect |
| COc1ccc(-c2nn(-c3ccccc3)cc2C(=O)NCc2cn(Cc3cc(OC)cc(OC)c3)nn2)cc1 | 5.8 | 0.7 | 12.4 | – |
